Calls of active or inactive are those of the source. The calls are words filed in the database; no cut-off is given here.
What was measured:
Mus musculus [1] = species: Mus musculus; assay: Antipsoriatic activity in K14-VEGF transgenic mouse model of psoriasis assessed as improvement of psoriatic symptoms at 0.05% applied tropically over lesion for continuous 21 days by macroscopic analysis relative to vehicle control; type: functional, organism-based
Summary of the method: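 Homozygous K14-VEGF mice, 3–4 months old, with moderate to serious psoriasis. Lesions smeared with cream with or without 0.05% compound for 3 weeks, then observed untreated for another 15 days. Head and neck photographed on days 0, 21 and 36 for macroscopic assessment.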

Mus musculus [2] = species: Mus musculus; assay: Downregulation of IFN-gamma expression in K14-VEGF transgenic mouse model of psoriasis at 0.05% applied tropically over lesion for 29 days by ELISA; type: functional, organism-based
Summary of the method: (§1)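 K14-VEGF mice were treated for 29 days with 0.05% cream or vehicle, n=3 each. At termination, blood was held at 4 °C for 12 h and then centrifuged. Plasma IFN-γ and IL-17 were measured by ELISA, mean ± SD.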

Mus musculus [3] = species: Mus musculus; assay: Antipsoriatic activity in K14-VEGF transgenic mouse model of psoriasis assessed as decrease in VEGF expression in psoriatic lesion at 0.05% applied tropically over lesion for continuous 29 days by immunohistochemical analysis relative to vehicle control; type: functional; set-up: scale not given: the % may be the effect or the level left
Summary of the method: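 K14-VEGF mice were treated topically with 0.05% cream or vehicle for 29 days, n=3 per group. Ear skin was paraffin-embedded, cut into 4-µm sections and immunostained. Staining was quantified in 5 random fields, reported as mean ± SD.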

Mus musculus [4] = species: Mus musculus; assay: Antipsoriatic activity in K14-VEGF transgenic mouse model of psoriasis assessed as reduction in epidermal thickness at 0.05% applied tropically over lesion for continuous 29 days by H and E staining method relative to vehicle control; type: functional, organism-based
Summary of the method: (§2)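 Homozygous K14-VEGF mice, 3–4 months old, with moderate to serious psoriasis; n=3 per group. Cream with 0.05% compound or vehicle cream smeared on lesions. Head and neck tissue sections taken after 29 days of treatment and HE-stained. Baker pathological score from 5 random fields, given as mean and SD. Epidermal thickness from 8 random fields, given as mean ± SEM.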

[5] = target: T1, Receptor-type tyrosine-protein kinase FLT3 (Mus musculus) (UniProt Q00342); assay: (§3) Inhibition of FLT3 in Balb/c mouse BMDCs assessed as suppression of FLT3L-induced mDC formation measured as lower right quadrant cells level treated on day 9 post 9 days of FLT3L-stimulation measured after 24 hrs by CD11c PerCP and I-A/I-E (MHC class II) FITC staining based flow cytometric analysis (reference value: 3.49%); set-up: scale not given: the % may be the effect or the level left
T1 sequence (whole entry): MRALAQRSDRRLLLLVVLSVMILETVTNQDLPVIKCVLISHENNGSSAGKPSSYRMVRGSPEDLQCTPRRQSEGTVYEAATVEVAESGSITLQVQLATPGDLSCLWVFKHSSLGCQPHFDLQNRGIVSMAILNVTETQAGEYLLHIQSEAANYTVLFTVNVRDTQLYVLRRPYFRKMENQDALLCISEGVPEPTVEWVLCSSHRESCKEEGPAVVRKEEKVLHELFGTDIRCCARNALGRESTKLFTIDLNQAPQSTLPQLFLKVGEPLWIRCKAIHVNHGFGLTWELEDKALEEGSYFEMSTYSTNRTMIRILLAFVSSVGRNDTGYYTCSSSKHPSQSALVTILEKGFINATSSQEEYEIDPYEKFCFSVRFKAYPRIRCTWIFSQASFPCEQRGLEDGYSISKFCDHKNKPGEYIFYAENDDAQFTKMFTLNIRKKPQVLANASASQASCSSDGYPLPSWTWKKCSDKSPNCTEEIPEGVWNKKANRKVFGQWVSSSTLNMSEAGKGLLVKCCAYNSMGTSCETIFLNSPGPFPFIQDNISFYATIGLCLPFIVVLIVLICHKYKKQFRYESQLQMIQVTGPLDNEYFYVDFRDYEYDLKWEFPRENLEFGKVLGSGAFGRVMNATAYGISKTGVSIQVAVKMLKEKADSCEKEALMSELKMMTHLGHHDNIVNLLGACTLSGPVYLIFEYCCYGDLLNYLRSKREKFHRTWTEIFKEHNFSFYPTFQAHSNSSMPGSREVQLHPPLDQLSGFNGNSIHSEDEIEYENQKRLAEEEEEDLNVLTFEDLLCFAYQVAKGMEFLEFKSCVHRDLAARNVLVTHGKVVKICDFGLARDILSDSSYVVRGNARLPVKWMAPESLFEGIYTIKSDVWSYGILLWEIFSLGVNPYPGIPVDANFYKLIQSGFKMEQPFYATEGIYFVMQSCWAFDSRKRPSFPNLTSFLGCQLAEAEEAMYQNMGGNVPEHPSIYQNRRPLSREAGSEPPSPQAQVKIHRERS
Summary of the method: (§4)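 BALB/c bone marrow cells were cultured at 1×10^6/ml with FLT3L in supplemented RPMI-1640 for 9 days. Compound in DMSO or 0.1% DMSO was added on day 9 for 24 h. Cells were stained for 30 min with CD11c PerCP plus B220 FITC (pDC: CD11c+ B220+) or MHC II FITC (mDC: CD11c+ MHC II+), then analysed by flow cytometry. Three independent experiments.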

Mus musculus [6] = species: Mus musculus; assay: Antipsoriatic activity in K14-VEGF transgenic mouse model of psoriasis assessed as reduction in infiltrated lymphocytes at 0.05% applied tropically over lesion for continuous 29 days by H and E staining method relative to vehicle control; type: functional, organism-based; summary of the method: as §2
Mus musculus [7] = species: Mus musculus; assay: Antipsoriatic activity in K14-VEGF transgenic mouse model of psoriasis assessed as decrease in DC cells expressing FLT3 and CD11c in psoriatic lesion at 0.05% applied tropically over lesion for continuous 29 days by flow cytometric analysis relative to control; type: functional
Mus musculus [8] = species: Mus musculus; assay: Downregulation of IL17 expression in K14-VEGF transgenic mouse model of psoriasis at 0.05% applied tropically over lesion for 29 days by ELISA; type: functional, organism-based; summary of the method: as §1
[9] = target: T1, Receptor-type tyrosine-protein kinase FLT3 (Mus musculus); assay: as §3, with “upper left” for “lower right”, “31.8%)” for “3.49%)”; set-up: scale not given: the % may be the effect or the level left; summary of the method: as §4
[10] = target: T1, Receptor-type tyrosine-protein kinase FLT3 (Mus musculus); assay: as §3, with “left” for “right”, “43.7%)” for “3.49%)”; set-up: scale not given: the % may be the effect or the level left; summary of the method: as §4
[11] = target: T1, Receptor-type tyrosine-protein kinase FLT3 (Mus musculus); assay: as §3, with “pDC” for “mDC”, “left” for “right”, “CD45R/B220” for “I-A/I-E (MHC class II)”, “36.5%)” for “3.49%)”; set-up: scale not given: the % may be the effect or the level left; summary of the method: as §4
[12] = target: T1, Receptor-type tyrosine-protein kinase FLT3 (Mus musculus); assay: as §3, with “pDC” for “mDC”, “upper left” for “lower right”, “CD45R/B220” for “I-A/I-E (MHC class II)”, “45.8%)” for “3.49%)”; set-up: scale not given: the % may be the effect or the level left; summary of the method: as §4
Mus musculus [13] = species: Mus musculus; assay: Antipsoriatic activity in K14-VEGF transgenic mouse model of psoriasis assessed as upper left quadrant DC cells expressing FLT3 and CD11c in psoriatic plaque lesion at 0.05% applied tropically over lesion for continuous 29 days by flow cytometric analysis (reference value: 8.83%); type: functional
Mus musculus [14] = species: Mus musculus; assay: Antipsoriatic activity in K14-VEGF transgenic mouse model of psoriasis assessed as reduction in focal parakeratinosis at 0.05% applied tropically over lesion for continuous 29 days by H and E staining method relative to vehicle control; type: functional, organism-based; summary of the method: as §2

CC(C)(C)c1cc(NC(=O)Nc2ccc(Oc3ncnc4[nH]ncc34)c(F)c2)no1
Activity (Mus musculus [1]): Active | Activity (Mus musculus [2]): Active | Activity (Mus musculus [3]): 90% | Activity (Mus musculus [4]): Active | Activity [5]: 5.15% | Activity (Mus musculus [6]): Active | inhibition (INH) (Mus musculus [7]): 69.6% | Activity (Mus musculus [8]): Active | Activity [9]: 23.5% | Activity [10]: 54.7% | Activity [11]: 47.2% | Activity [12]: 40.3% | Activity (Mus musculus [13]): 5.18% | Activity (Mus musculus [14]): Active

Reference: ChEMBL document CHEMBL4428067, “Drug Discovery against Psoriasis: Identification of a New Potent FMS-like Tyrosine Kinase 3 (FLT3) Inhibitor, 1-(4-((1H-Pyrazolo[3,4-d]pyrimidin-4-yl)oxy)-3-fluorophenyl)-3-(5-(tert-butyl)isoxazol-3-yl)urea, That Showed Potent Activity in a Psoriatic Animal Model” (J Med Chem, 2016)
